Measured values taken from ChEMBL document CHEMBL4024783, “Alkylated Piperazines and Piperazine-Azole Hybrids as Antifungal Agents” (J Med Chem, 2018).
Converted amounts (≈) assume the structure as drawn. The source made the active and inactive calls. The rule behind the calls is not given here.

Tests used:
[1] = tested on: Candida albicans; assay: Antifungal activity against Candida albicans ATCC 64124 after 48 hrs by broth dilution method; type: functional; conditions: for MIC: Candida albicans, ATCC 64124, 48 h
Outline: (§1)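 CLSI M27-A3 broth microdilution with minor modifications. Overnight YPD culture grown at 35 °C, 200 rpm, adjusted to OD600 0.12, diluted in RPMI 1640 buffered to pH 7.0 with 0.165 M MOPS to a final 1–2 × 10^3 CFU/mL. Test compounds at 0.015–31.3 µg/mL, 48 h at 35 °C, DMSO <1.25%. […] Triplicate.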

[2] = tested on: Candida albicans; assay: Antifungal activity against itraconazole and fluconazole susceptible Candida albicans ATCC MYA-2876 after 48 hrs by broth dilution method; type: functional; conditions: for MIC: Candida albicans, ATCC MYA-2876, 48 h
[3] = tested on: Candida albicans; assay: Antifungal activity against itraconazole and fluconazole resistant Candida albicans ATCC 90819 after 48 hrs by broth dilution method; type: functional; conditions: for MIC: Candida albicans, ATCC 90819, 48 h; outline: as §1
[4] = tested on: Candida albicans; assay: Antifungal activity against itraconazole and fluconazole susceptible Candida albicans ATCC MYA-2310 after 48 hrs by broth dilution method; type: functional; conditions: for MIC: Candida albicans, ATCC MYA-2310, 48 h
[5] = tested on: Nakaseomyces glabratus; assay: Antifungal activity against Candida glabrata ATCC 2001 after 48 hrs by broth dilution method; type: functional, CBS 138; conditions: for MIC: Nakaseomyces glabratus, CBS 138, 48 h
[6] = tested on: Pichia kudriavzevii; assay: Antifungal activity against Candida krusei ATCC 6258 after 48 hrs by broth dilution method; type: functional; conditions: for MIC: Pichia kudriavzevii, ATCC 6258, 48 h
Outline: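 Yeasts tested per CLSI M27-A3 with minor changes. An overnight YPD culture (35 °C, 200 rpm) was adjusted to OD600 0.12 and diluted in MOPS-buffered RPMI 1640 (pH 7.0) to a final 1–2 × 10^3 CFU/mL. Compounds 0.015–31.3 µg/mL, DMSO <1.25%.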

[7] = tested on: Candida parapsilosis; assay: Antifungal activity against Candida parapsilosis ATCC 22019 after 48 hrs by broth dilution method; type: functional; conditions: for MIC: Lodderomyces parapsilosis, ATCC 22019, 48 h
[8] = tested on: Candida albicans; assay: Antifungal activity against Candida albicans ATCC 10231 at 7.8 ug/mL incubated for 1 hr by propidium iodide staining-based fluorescence microscopic method; type: functional
Outline: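 C. albicans ATCC 10231 grown overnight in YPD broth at 35 °C with shaking at 200 rpm, then transferred to RPMI 1640. Cells were exposed to drug and stained with propidium iodide, which enters only cells with compromised membranes. Uptake was judged by fluorescence microscopy against an untreated control.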

[9] = tested on: Candida albicans; assay: Inhibition of 14alpha-demethylase in Candida albicans ATCC 10231 assessed as ergosterol levels at […] by GC-MS analysis; parameters: scale not given: the % may be the effect or the level left
[10] = tested on: Candida albicans; assay: Inhibition of 14alpha-demethylase in Candida albicans ATCC 10231 assessed as 14alpha-methyl ergosta-8,24(28)-dien-3beta,6alpha-diol levels at […] by GC-MS analysis; parameters: scale not given: the % may be the effect or the level left
[11] = Aqueous solubility of the compound; type: physicochemical; conditions: buffer
[12] = Solubility of the compound in DMSO; type: physicochemical
[13] = tested on: Candida albicans; assay: Antifungal activity against Candida albicans ATCC 10231 after 48 hrs in the presence of 10% FBS by broth dilution method; type: functional; conditions: ATCC 10231, 48 h
[14] = tested on: Candida albicans; assay: Antifungal activity against Candida albicans ATCC 10231 after 48 hrs by broth dilution method; type: functional; conditions: ATCC 10231, 48 h
[15] = tested on: Candida albicans; assay: Antifungal activity against itraconazole and fluconazole resistant Candida albicans ATCC MYA-1237 after 48 hrs by broth dilution method; type: functional; conditions: Candida albicans, ATCC MYA-1237, 48 h; outline: as §1
[16] = tested on: Candida albicans; assay: Antifungal activity against itraconazole and fluconazole resistant Candida albicans ATCC MYA-1003 after 48 hrs by broth dilution method; type: functional; conditions: Candida albicans, ATCC MYA-1003, 48 h; outline: as §1
[17] = tested on: Aspergillus flavus; assay: Antifungal activity against Aspergillus flavus ATCC MYA-3631 after 48 hrs by broth dilution method; type: functional; conditions: ATCC MYA-3631, 48 h
[18] = tested on: Aspergillus nidulans; assay: Antifungal activity against Aspergillus nidulans ATCC 38163 after 48 hrs by broth dilution method; type: functional; conditions: Aspergillus nidulans, ATCC 38163, 48 h
Outline: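 A. nidulans run per CLSI M38-A2. PDA spores were filtered through glass wool and counted by hemocytometer. Test range 0.03–31.3 µg/mL in MOPS-buffered RPMI 1640 (pH 7.0), final 5 × 10^5 CFU/mL.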

[19] = tested on: Aspergillus terreus; assay: Antifungal activity against Aspergillus terreus ATCC MYA-3633 after 48 hrs by broth dilution method; type: functional; conditions: Aspergillus terreus, ATCC MYA-3633, 48 h
Outline: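 Molds tested per CLSI M38-A2. Spores were harvested from sporulating PDA cultures by filtering through glass wool and counted on a hemocytometer. Serial dilutions (0.03–31.3 µg/mL) were made in RPMI 1640 buffered to pH 7.0 with 0.165 M MOPS, final inoculum 5 × 10^5 CFU/mL.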

[20] = tested on: Candida albicans; assay: Antibiofilm activity against voriconazole resistant Candida albicans ATCC 64124 sessile cells incubated for 24 hrs by XTT reduction assay; type: functional; conditions: ATCC 64124, 24 h
Outline: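 Strain B grown overnight in YPD broth at 35 °C, diluted to OD600 0.1 (~10^6 CFU/mL), then grown statically for 24 h at 37 °C to form biofilm. Washed with PBS, then drug in RPMI 1640 at 0.12–62.5 µg/mL for 24 h at 37 °C. Read-out: XTT 0.5 mg/mL with menadione 1 µM, 2 h, A490. SMIC50/SMIC80 are 50%/80% decreases versus drug-free biofilm. Duplicate.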

[21] = tested on: A549; assay: Cytotoxicity against human A549 cells up to 31 ug/ml after 24 hrs by resazurin-based fluorescence assay; type: cell-based; conditions: a549, 24 h
Outline: (§2)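 Cells grown in DMEM with 10% FBS at 37 °C, 5% CO2, and seeded at 10000 (HEK-293) or 3000 (BEAS-2B, A549) per well. After 16 h, exposed 24 h to 0.13–31 µg/mL final in medium with 0.1–0.4% DMSO. Resazurin added for 6–10 h; fluorescence read at 560/590 nm and survival normalized to DMSO control after background subtraction. Triton X-100 12.5% v/v positive control; duplicate.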

[22] = tested on: HEK293; assay: Cytotoxicity against HEK293 cells up to 31 ug/ml after 24 hrs by resazurin-based fluorescence assay; type: cell-based; conditions: human, hek293, 24 h; outline: as §2
[23] = tested on: BEAS-2B; assay: Cytotoxicity against human BEAS2B cells up to 31 ug/ml after 24 hrs by resazurin-based fluorescence assay; type: cell-based; outline: as §2
[24] = tested on: Candida parapsilosis; assay: Ratio of MIC in presence of 10% FBS to MIC in absence of 10% FBS for Candida parapsilosis ATCC 22019; type: functional
Outline: (§3)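 MIC broth dilution run in parallel in RPMI 1640 with or without 10% fetal bovine serum against C. albicans ATCC 10231, C. parapsilosis ATCC 22019 and A. nidulans ATCC 38163.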

[25] = tested on: Candida albicans; assay: Ratio of MIC in presence of 10% FBS to MIC in absence of 10% FBS for Candida albicans ATCC 10231; type: functional; outline: as §3
[26] = tested on: Aspergillus nidulans; assay: Ratio of MIC in presence of 10% FBS to MIC in absence of 10% FBS for Aspergillus nidulans ATCC 38163; type: functional; outline: as §3
[27] = tested on: Candida albicans; assay: Ratio of MIC80 for voriconazole resistant Candida albicans ATCC 64124 sessile cells to MIC for voriconazole resistant Candida albicans ATCC 64124; type: functional
[28] = tested on: Candida parapsilosis; assay: Antifungal activity against Candida parapsilosis ATCC 22019 after 48 hrs in the presence of 10% FBS by broth dilution method; type: functional; conditions: Lodderomyces parapsilosis, ATCC 22019, 48 h
[29] = tested on: Aspergillus nidulans; assay: Antifungal activity against Aspergillus nidulans ATCC 38163 after 48 hrs in the presence of 10% FBS by broth dilution method; type: functional; conditions: ATCC 38163, 48 h

With `OC(Cn1cncn1)(Cn1cncn1)c1ccc(F)cc1F` [FLUCONAZOLE] the “MIC=<50” value [1] was over 408.1 µM, the “MIC=<50” value [2] was 50.9 µM (≈ 15.6 µg/mL) and the “MIC=<50” value [3] was over 408.1 µM. The “MIC=<50” value [4] was over 408.1 µM, the “MIC=<50” value [5] was over 102.2 µM and the “MIC=<50” value [6] was over 102.2 µM. The “MIC=<50” value [7] was 6.4 µM (≈ 1.96 µg/mL), the Activity [8] was “inactive” and the Activity [9] was 95.9%. For the same molecule, the Activity [10] was 4.1%, the solubility [11] was “Soluble” and the solubility [12] was “Soluble”.
`C[C@@H]1[C@H](O)[C@@H](C)/C=C/C=C/C=C/C=C/C=C/C=C/C=C/[C@H](O[C@@H]2O[C@H](C)[C@@H](O)[C@H](N)[C@@H]2O)C[C@@H]2O[C@](O)(C[C@@H](O)C[C@@H](O)[C@H](O)CC[C@@H](O)C[C@@H](O)CC(=O)O[C@H]1C)C[C@H](O)[C@H]2C(=O)O` [AMPHOTERICIN B] showed an MIC [3] of 1.1 µM (≈ 1.02 µg/mL) and an MIC [13] of 7.8 mg/L.
Work on `CCCCCCCCCCCCN1CCNCC1` yielded an MIC [14] of 7.7 µM (≈ 1.96 µg/mL), an MIC [1] of 30.7 µM (≈ 7.81 µg/mL) and an MIC [2] of 15.3 µM (≈ 3.89 µg/mL). For the same molecule, the MIC [3] was 30.7 µM (≈ 7.81 µg/mL), the MIC [4] was 15.3 µM (≈ 3.89 µg/mL) and the MIC [15] was 15.3 µM (≈ 3.89 µg/mL). For the same molecule, the MIC [16] was 15.3 µM (≈ 3.89 µg/mL), the MIC [5] was 7.7 µM (≈ 1.96 µg/mL) and the MIC [6] was 7.7 µM (≈ 1.96 µg/mL). The MIC [7] was 7.7 µM (≈ 1.96 µg/mL), the MIC [17] was 15.3 µM (≈ 3.89 µg/mL) and the MIC [18] was 7.7 µM (≈ 1.96 µg/mL). It also gave an MIC [19] of 30.7 µM (≈ 7.81 µg/mL), an MIC [13] of 3.9 mg/L and an MIC50 [20] of 7.8 mg/L (≈ 30.7 µM). For the same molecule, the MIC80 [20] was 31.3 mg/L (≈ 123 µM), the Activity [21] was “Toxic” and the Activity [22] was “Toxic”. The Activity [23] was “Toxic”, the solubility [11] was “Soluble” and the solubility [12] was “Soluble”. The Ratio [24] was 2 - 8, the Ratio [25] was 2 - 8 and the Ratio [26] was 2 - 8. For the same molecule, the Ratio [27] was 1 - 4.
`CCCCCCCCCCCCCCN1CCNCC1` gave an MIC [14] of 3.5 µM (≈ 0.989 µg/mL), an MIC [1] of 3.5 µM (≈ 0.989 µg/mL) and an MIC [2] of 3.5 µM (≈ 0.989 µg/mL). The MIC [3] was 6.9 µM (≈ 1.95 µg/mL), the MIC [4] was 3.5 µM (≈ 0.989 µg/mL) and the MIC [15] was 6.9 µM (≈ 1.95 µg/mL). It also gave an MIC [16] of 6.9 µM (≈ 1.95 µg/mL), an MIC [5] of 3.5 µM (≈ 0.989 µg/mL) and an MIC [6] of 3.5 µM (≈ 0.989 µg/mL). For the same molecule, the MIC [7] was 3.5 µM (≈ 0.989 µg/mL), the MIC [17] was 3.5 µM (≈ 0.989 µg/mL) and the MIC [18] was 3.5 µM (≈ 0.989 µg/mL). It also gave an MIC [19] of 3.5 µM (≈ 0.989 µg/mL), an MIC [13] of 7.8 mg/L and an MIC [28] of 7.8 mg/L. It also gave an MIC [29] of 7.8 mg/L, an MIC50 [20] of 15.6 mg/L (≈ 55.2 µM) and an MIC80 [20] of 62.5 mg/L (≈ 221 µM). For the same molecule, the Activity [21] was “Toxic”, the Activity [22] was “Toxic” and the Activity [23] was “Toxic”. The solubility [11] was “Soluble”, the solubility [12] was “Soluble” and the Ratio [24] was 2 - 8. The Ratio [25] was 2 - 8, the Ratio [26] was 2 - 8 and the Ratio [27] was 16 - 64.
